Measured values reported in ChEMBL document CHEMBL4346672, “Antimicrobial and KPC/AmpC inhibitory activity of functionalized benzosiloxaboroles” (Eur J Med Chem, 2019).
Activity calls are given as the source filed them. The calls are words filed in the database; no cut-off is given here.

What was measured:
[1] = test system: Pichia kudriavzevii; test: Antifungal activity against Candida krusei ATCC 6258 assessed as diameter of zone inhibition incubated for 24 hrs by CLSI disc diffusion method; type: functional
Procedure, shortened: (§1)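 Yeast disc diffusion on Mueller-Hinton agar supplemented with 2% glucose and 0.5 mg/L methylene blue. Compounds in DMSO. Yeasts subcultured on Sabouraud dextrose agar before testing. Zones read after 35 °C, 24 h.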

[2] = test system: Enterococcus faecium; test: Antibacterial activity against Enterococcus faecium ATCC 6057 assessed as diameter of zone inhibition measured after 18 hrs by CLSI disc diffusion method; type: functional
Procedure, shortened: (§2)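 Disc diffusion on Mueller-Hinton II agar. Compounds dissolved in DMSO. Strains stored at -80 °C and subcultured twice on tryptic soy agar before testing. Inhibition zones read after 35 °C, 18 h.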

[3] = test system: Escherichia coli; test: Antibacterial activity against Escherichia coli ATCC 25922 assessed as diameter of zone inhibition measured after 18 hrs by CLSI disc diffusion method; type: functional; procedure, shortened: as §2
[4] = test system: Meyerozyma guilliermondii; test: Antifungal activity against Candida guilliermondii IBA 155 assessed as diameter of zone inhibition incubated for 24 hrs by CLSI disc diffusion method; type: functional; procedure, shortened: as §1
[5] = test system: Stenotrophomonas maltophilia; test: Antibacterial activity against Stenotrophomonas maltophilia ATCC 13637 assessed as diameter of zone inhibition measured after 18 hrs by CLSI disc diffusion method; type: functional; procedure, shortened: as §2
[6] = test system: Bacillus subtilis; test: Antibacterial activity against Bacillus subtilis ATCC 6633 assessed as diameter of zone inhibition measured after 18 hrs by CLSI disc diffusion method; type: functional; procedure, shortened: as §2
[7] = test system: Candida albicans; test: Antifungal activity against Candida albicans ATCC 90028 assessed as diameter of zone inhibition incubated for 24 hrs by CLSI disc diffusion method; type: functional; procedure, shortened: as §1
[8] = test system: Staphylococcus epidermidis; test: Antibacterial activity against Staphylococcus epidermidis ATCC 12228 assessed as diameter of zone inhibition measured after 18 hrs by CLSI disc diffusion method; type: functional; procedure, shortened: as §2
[9] = test system: Proteus mirabilis; test: Antibacterial activity against Proteus mirabilis ATCC 12453 assessed as diameter of zone inhibition measured after 18 hrs by CLSI disc diffusion method; type: functional; procedure, shortened: as §2
[10] = test system: Candida parapsilosis; test: Antifungal activity against Candida parapsilosis ATCC 22019 assessed as diameter of zone inhibition incubated for 24 hrs by CLSI disc diffusion method; type: functional; procedure, shortened: as §1
[11] = Dissociation constant, pKa1 of compound in 0.1 M NaOH by potentiometric analysis; type: physicochemical
[12] = test system: Candida tropicalis; test: Antifungal activity against Candida tropicalis IBA 171 assessed as diameter of zone inhibition incubated for 24 hrs by CLSI disc diffusion method; type: functional; procedure, shortened: as §1
[13] = test system: Klebsiella pneumoniae; conditions: ATCC 13883
[14] = test system: Enterococcus faecalis; test: Antibacterial activity against Enterococcus faecalis ATCC 29212 assessed as diameter of zone inhibition measured after 18 hrs by CLSI disc diffusion method; type: functional; procedure, shortened: as §2
[15] = test system: Enterobacter cloacae; test: Antibacterial activity against Enterobacter cloacae DSM 6234 assessed as diameter of zone inhibition measured after 18 hrs by CLSI disc diffusion method; type: functional; procedure, shortened: as §2
[16] = test system: Staphylococcus aureus; test: Antibacterial activity against Staphylococcus aureus ATCC 6538P assessed as diameter of zone inhibition measured after 18 hrs by CLSI disc diffusion method; type: functional; procedure, shortened: as §2
[17] = Dissociation constant, pKa2 of compound in 0.1 M NaOH by potentiometric analysis; type: physicochemical
[18] = test system: Burkholderia cepacia; test: Antibacterial activity against Burkholderia cepacia ATCC 25416 assessed as diameter of zone inhibition measured after 18 hrs by CLSI disc diffusion method; type: functional; procedure, shortened: as §2
[19] = test system: Saccharomyces cerevisiae; test: Antifungal activity against Saccharomyces cerevisiae ATCC 9763 diameter of zone inhibition incubated for 24 hrs by CLSI disc diffusion method; type: functional
Procedure, shortened: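 Disc-diffusion run on Mueller-Hinton II agar with 2% glucose and 0.5 mg/L methylene blue, using compounds in DMSO. Yeast was precultured on Sabouraud dextrose agar (24–48 h, 30 °C). Zones read after 24 h at 35 °C.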

[20] = test system: Bordetella bronchiseptica; test: Antibacterial activity against Bordetella bronchiseptica ATCC 4617 assessed as diameter of zone inhibition measured after 18 hrs by CLSI disc diffusion method; type: functional; procedure, shortened: as §2
[21] = test system: Acinetobacter baumannii; test: Antibacterial activity against Acinetobacter baumannii ATCC 19606 assessed as diameter of zone inhibition measured after 18 hrs by CLSI disc diffusion method; type: functional; procedure, shortened: as §2
[22] = test system: Pseudomonas aeruginosa; test: Antibacterial activity against Pseudomonas aeruginosa ATCC 27853 assessed as diameter of zone inhibition measured after 18 hrs by CLSI disc diffusion method; type: functional, organism-based; procedure, shortened: as §2
[23] = test system: Serratia marcescens; conditions: ATCC 13880

C[Si]1(C)OB(O)c2cc3c(c(F)c21)[Si](C)(C)OB3O
diameter of the inhibition zone (DIZ) [1]: inactive
diameter of the inhibition zone (DIZ) [2]: 16 mm
diameter of the inhibition zone (DIZ) [3]: inactive
diameter of the inhibition zone (DIZ) [4]: inactive
diameter of the inhibition zone (DIZ) [5]: inactive
diameter of the inhibition zone (DIZ) [6]: 27 mm
diameter of the inhibition zone (DIZ) [7]: 11 mm
diameter of the inhibition zone (DIZ) [8]: 34 mm
diameter of the inhibition zone (DIZ) [9]: inactive
diameter of the inhibition zone (DIZ) [10]: inactive
pKa [11]: 5.9
diameter of the inhibition zone (DIZ) [12]: inactive
DIZ [13]: inactive
diameter of the inhibition zone (DIZ) [14]: 15 mm
diameter of the inhibition zone (DIZ) [15]: inactive
diameter of the inhibition zone (DIZ) [16]: 22 mm
pKa [17]: 8.6
diameter of the inhibition zone (DIZ) [18]: inactive
diameter of the inhibition zone (DIZ) [19]: inactive
diameter of the inhibition zone (DIZ) [20]: inactive
diameter of the inhibition zone (DIZ) [21]: inactive
diameter of the inhibition zone (DIZ) [22]: inactive
DIZ [23]: inactive
